Data on 14 compounds can be found in PubChem BioAssay.

The source made the active and inactive calls.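 How the source made its calls, unless noted: active means inhibition of the reporter signal at or above 50%; inactive means inhibition below 50%.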

The nature of assay [1]: inhibitors of TNFa-induced NFkB p65 translocation, primary screen, imaging, HUVEC, MLSMR starter and 10KST1 sets (AID 438;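 active means inhibition above 20% together with a positive visual image hit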;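 further: compound added about 3h40 before a 20 min TNFalpha stimulation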;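 on inhibition: signal is the nuclear over cytoplasmic p65 intensity ratio per well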). The note with it: HUVEC TNFa-induced p65 nuclear translocation; cell count: measured here: nuclei count (cytotoxicity indicator), at 2.08 µM; inhibition: at 2 µM, stronger effect = higher value, 0% TNFa-plus-vehicle, 100% no-TNFa wells.
A short description of assay [2]: reduction of polyQ htt aggregates in cells – imaging, exon1htt(103Q)mCFP cells, high-content imaging, primary screen (AID 483;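 active means visual image review flags a hit and inhibition of aggregation exceeds 20%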;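 further: compound exposure lasted 3 days before fixation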;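 on nuclei count: percent of the per-plate median nuclei count of sample wells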). Particulars: exon1htt(103Q)mCFP cell line, aggregate imaging, at 2 µM; inhibition of aggregation: stronger effect = higher value; nuclei count: measured here: cell count, toxicity.
Assay [3] can be described thus: endothelial E-selectin expression blockers – imaging, HUVEC, immunofluorescence, MLSMR starter and 10KST1 sets, primary screen (AID 487;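 active means visually confirmed hit in the image check and inhibition above 20%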;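 on inhibition: signal is fraction of cell area covered by stained E-selectin grains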;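 on nuclei count: 100% = median nuclei count of all wells on the same plate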). Particulars: HUVEC TNFalpha-induced E-selectin immunofluorescence imaging, at 2 µM; inhibition: stronger effect = higher value; nuclei count: measured here: cell number, toxicity.
Assay [4] has as its target Voltage-gated potassium channel subunit beta-2 (Rattus norvegicus) (UniProt P62483). Nature of the assay: inhibitors of rat Kvbeta2 reductase activity – biochemical, NADPH fluorescence, primary screen (AID 622;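 active means fluorescence slope higher than the sample average by over 3 SD, cut at about -0.22 in these data, passing the limit was not always enough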;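 further: slope of raw intensity against log time taken from 70 to 1610 s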). Particulars: recombinant KvBeta, 4-cyanobenzaldehyde reduction, at 10 µM, stronger effect = higher value.
Assay [5] has the same target. Kind of assay: enhancers of rat Kvbeta2 NADPH turnover – biochemical, NADPH fluorescence, primary screen (AID 623;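 active means NADPH fluorescence slope more negative than the mean of all samples by about 3 SD, 99.7% confidence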;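 further: fluorescence intensity change per second fitted from 20 to 320 s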). Particulars: Recombinant KvBeta, NADPH fluorescence decrease slope, 10 min; at 10 µM; stronger effect = lower value.
Assay [6] has as its target Muscarinic acetylcholine receptor M4 (Homo sapiens) (UniProt P08173). Kind of assay: M4-linked GIRK flux change, two-sided – cell-based, HEK293 M4/GIRK, thallium flux, BTC-AM, M4 allosteric agonist project, primary screen (AID 625;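 active means fluorescence slope after compound addition differing from the mean of all tested samples at 99.7% confidence, mostly higher but some lower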;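 further: thallium influx through GIRK channels coupled to M4 in HEK293 cells with BTC-AM dye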). The note with it: at 10 µM, actives lie on both sides. The procedure, abridged: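 System: HEK293 cells with M4 receptor and GIRK channels | Incubation: Cells overnight at 37 °C, BTC-AM loading 1 h, reads 2 min total | Technique: Kinetic BTC-AM fluorescence sampled at 1 Hz, 10 s pre-addition baseline | Measure: Post-addition slope, 15–24 s, of baseline-normalized fluorescence | Control set: Carbachol positive, DMSO negative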

Assay [7] is described as follows: blockers of RIG-like receptor reporter activation – cell-based, Sendai virus stimulus, luciferase, 10K MLSCN set, TLR/RLR signaling modifier project, primary screen (AID 602276;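 active means inhibition at or above 50% at 10 µM; inactive means inhibition below 50%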;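 further: firefly luciferase from ISG56 promoter only with Renilla not read in this screen; 0% = Sendai virus plus DMSO and 100% = medium plus DMSO without virus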). The note with it: HEK293 RL24 IRF3 luciferase reporter, at 10 µM, stronger effect = higher value.
The nature of assay [8]: TLR3 IRF3 reporter activation blockers – cell-based, poly I:C stimulus, luciferase, 10K MLSCN set, primary screen (AID 602277). The note with it: HEK293-TLR3 RL24 IRF3 luciferase reporter, at 10 µM, stronger effect = higher value. In general terms: A reporter such as luciferase makes a cellular process visible.

Muscarinic acetylcholine receptor M4 (Homo sapiens), sequence (P08173 whole entry, looked up): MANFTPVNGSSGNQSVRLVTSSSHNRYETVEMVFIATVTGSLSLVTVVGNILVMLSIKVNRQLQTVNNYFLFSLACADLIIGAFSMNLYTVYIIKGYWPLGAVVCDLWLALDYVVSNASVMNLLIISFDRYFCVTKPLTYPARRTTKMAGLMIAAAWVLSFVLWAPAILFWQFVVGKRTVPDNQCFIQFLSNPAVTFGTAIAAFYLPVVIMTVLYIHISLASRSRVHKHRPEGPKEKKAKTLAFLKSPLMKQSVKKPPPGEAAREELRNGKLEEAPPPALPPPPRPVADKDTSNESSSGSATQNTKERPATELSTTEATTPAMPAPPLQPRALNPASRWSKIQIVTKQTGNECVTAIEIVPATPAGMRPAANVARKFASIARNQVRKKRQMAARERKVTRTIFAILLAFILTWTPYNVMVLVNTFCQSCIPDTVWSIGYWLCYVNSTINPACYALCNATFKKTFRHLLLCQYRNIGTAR
Voltage-gated potassium channel subunit beta-2 (Rattus norvegicus), sequence (P62483 whole entry, looked up): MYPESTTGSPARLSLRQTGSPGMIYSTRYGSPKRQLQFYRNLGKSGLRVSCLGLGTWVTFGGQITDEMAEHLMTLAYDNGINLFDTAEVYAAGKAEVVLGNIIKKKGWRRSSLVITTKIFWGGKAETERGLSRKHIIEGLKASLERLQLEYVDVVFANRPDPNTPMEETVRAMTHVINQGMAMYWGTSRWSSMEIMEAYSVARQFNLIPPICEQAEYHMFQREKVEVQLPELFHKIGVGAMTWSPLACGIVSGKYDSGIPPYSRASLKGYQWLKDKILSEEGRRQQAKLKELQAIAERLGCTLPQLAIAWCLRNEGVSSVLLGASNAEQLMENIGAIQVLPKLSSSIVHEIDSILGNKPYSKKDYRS

The term inhibition denotes the drop in the measured response relative to a control, in per cent. Regarding `Cc1cccn2cc(-c3ccccc3)nc12`, in assay [1], the cell count was determined as 394. Further, the inhibition was 1.7% (inactive) in assay [1], -36.2% (inactive) in assay [3], 2.94% (inactive) in assay [7] and -39.3% (inactive) in assay [8]. Also, the inhibition of aggregation in assay [2] is -5.2% (inactive). The values for the nuclei count in assay [2] and in assay [3] were 103% and 89.3%, respectively. For the same compound, the fluorescence slope in assay [4] is -0.557 (inactive); in assay [6], 0.00519 (inactive). Further, the NADPH fluorescence slope in assay [5] was -1.4e-05 (inactive).

As for `COCCn1nnnc1C(c1cc2cc(C)cc(C)c2[nH]c1=O)N1CCN(c2ccccc2F)CC1` (centres undefined), the cell count in assay [1] came to 660. Also, the inhibition in assay [1] is 10.1% (inactive); in assay [3], 13.5% (inactive); in assay [7], 16.8% (inactive); in assay [8], 29.8% (inactive). Also, in assay [2], the inhibition of aggregation is -11% (inactive). In addition, the nuclei count is 80.7% in assay [2] and 130% in assay [3]. For the same compound, the values for the fluorescence slope in assay [4] and in assay [6] were -0.413 (inactive) and 0.00818 (inactive), respectively. Further, in assay [5], the NADPH fluorescence slope is 0.000111 (inactive).

`Cc1ccc(F)cc1NC(=O)c1cccc2nccnc12`: in assay [1], the cell count came out at 532. Further, the inhibition in assay [1] is -45.9% (inactive); in assay [3], -61% (inactive); in assay [7] it was -11.7% (inactive); in assay [8], -19.2% (inactive). Also, the inhibition of aggregation in assay [2] is -49.2% (inactive). Besides, the nuclei count amounted to 13.4% in assay [2] and 108% in assay [3]. Besides, the figures for the fluorescence slope in assay [4] and in assay [6] were -0.554 (inactive) and 0.00494 (inactive), respectively. Moreover, the NADPH fluorescence slope in assay [5] is 2e-05 (inactive).

In the case of `Cc1cc(=O)[nH]c2c1cnn2Cc1ccccc1`, the cell count in assay [1] turned out to be 270. Further, the inhibition in assay [1] is 3.9% (inactive); in assay [3] it was -37.7% (inactive); in assay [7], 13.7% (inactive); in assay [8], 15.7% (inactive). In addition, the inhibition of aggregation in assay [2] is 13.6% (inactive). In addition, the nuclei count turned out to be 79.2% in assay [2] and 104% in assay [3]. Further, the fluorescence slope is -0.483 (inactive) in assay [4] and 0.00447 (inactive) in assay [6]. For the same compound, the NADPH fluorescence slope in assay [5] is -6.1e-05 (inactive).

Regarding `CN(C)C(=O)C12CCC(C)(c3nc4ccccc4nc31)C2(C)C` (centres undefined), the cell count in assay [1] was found to be 504. The inhibition in assay [1] is -6.5% (inactive); in assay [3], -59.3% (inactive); in assay [7], -7.12% (inactive); in assay [8] it was -15.4% (inactive). Further, the inhibition of aggregation in assay [2] is -24% (inactive). The nuclei count in assay [2] was found to be 97%; in assay [3], 112%. The fluorescence slope in assay [4] was -0.492 (inactive); in assay [6], 0.00404 (inactive). In addition, the NADPH fluorescence slope in assay [5] was -2e-05 (inactive).

Regarding `CCCCn1c(SCC(=O)c2ccc3c(c2)OCCO3)nnc1-c1ccco1`, the cell count in assay [1] came out at 528. Also, the inhibition in assay [1] was -12.7% (inactive); in assay [3], 15.4% (inactive); in assay [7], 6.03% (inactive); in assay [8] it was 12.4% (inactive). Further, the inhibition of aggregation in assay [2] was -5.2% (inactive). Further, the figures for the nuclei count in assay [2] and in assay [3] were 108% and 110%, respectively. The figures for the fluorescence slope in assay [4] and in assay [6] were -0.483 (inactive) and 0.00599 (inactive), respectively. The NADPH fluorescence slope in assay [5] was 0.00011 (inactive).

For the compound `COCCn1cc(C(=O)NCCCN2CCC(C)CC2)c2c3ccccc3n(C)c2c1=O`, the cell count in assay [1] was 493. For the same compound, the inhibition in assay [1] was 2.1% (inactive); in assay [3], -38.5% (inactive); in assay [7], 0.372% (inactive); in assay [8], 16.6% (inactive). For the same compound, the inhibition of aggregation in assay [2] was -2.6% (inactive). Further, the nuclei count in assay [2] worked out at 110%; in assay [3], 115%. Moreover, the fluorescence slope in assay [4] was -0.562 (inactive); in assay [6], 0.00626 (inactive). Besides, in assay [5], the NADPH fluorescence slope was -5.2e-05 (inactive).

Take `CCN1C(=O)N(CC)C2C1N(C(C)=O)C(=O)N2C(C)=O` (centres undefined): the cell count in assay [1] was 373. Besides, the inhibition is 3.7% (inactive) in assay [1], -9.3% (inactive) in assay [3], 13.4% (inactive) in assay [7] and 16.9% (inactive) in assay [8]. Further, the inhibition of aggregation in assay [2] is 0.2% (inactive). In addition, the results for the nuclei count in assay [2] and in assay [3] were 115% and 117%, respectively. The values for the fluorescence slope in assay [4] and in assay [6] were -0.579 (inactive) and 0.0074 (inactive), respectively. Besides, the NADPH fluorescence slope in assay [5] is -6.5e-05 (inactive).

Turning to `CCOc1ccc2[nH]c(=O)c(CN(Cc3ccccc3)C(=O)N3CCCC3)cc2c1`, the cell count in assay [1] was determined as 497. The inhibition in assay [1] is -14.1% (inactive); in assay [3], 54.1% (inactive); in assay [7] it was 10.6% (inactive); in assay [8], 25.9% (inactive). Besides, the inhibition of aggregation in assay [2] is 14.8% (inactive). Moreover, the values for the nuclei count in assay [2] and in assay [3] were 67.9% and 48.2%, respectively. In addition, the fluorescence slope in assay [4] is -0.475 (inactive); in assay [6], 0.00557 (inactive). The NADPH fluorescence slope in assay [5] was 6.7e-06 (inactive).

Take `Cc1ccc(S(=O)(=O)N2CCC(C(=O)N[C@@H](Cc3ccccc3)C(=O)O)CC2)cc1`: in assay [1], the cell count stood at 332. Besides, the inhibition was -14.4% (inactive) in assay [1], 41.9% (inactive) in assay [3], -10.7% (inactive) in assay [7] and -5.08% (inactive) in assay [8]. Further, the inhibition of aggregation in assay [2] is 11.7% (inactive). Further, the results for the nuclei count in assay [2] and in assay [3] were 99.8% and 97.6%, respectively. Moreover, the figures for the fluorescence slope in assay [4] and in assay [6] were -0.563 (inactive) and 0.00616 (inactive), respectively. Moreover, the NADPH fluorescence slope in assay [5] was -4.9e-05 (inactive).

As for `Cc1cc(OC(=O)N2CCOCC2)cc(C)c1Cl`, the cell count in assay [1] was 309. Further, the inhibition is -12.3% (inactive) in assay [1], -50% (inactive) in assay [3], -13.8% (inactive) in assay [7] and 99.2% (active) in assay [8]. In addition, the inhibition of aggregation in assay [2] was -22.3% (inactive). The nuclei count in assay [2] was determined as 114%; in assay [3], 130%. The fluorescence slope in assay [4] is -0.444 (inactive); in assay [6] it was 0.00877 (inactive). For the same compound, in assay [5], the NADPH fluorescence slope was 5.1e-05 (inactive).

On to `O=C(NCc1ccco1)C1CC(=O)N(c2ccc(F)cc2)C1` (centres undefined), for which the cell count in assay [1] was 375. Also, the inhibition is 3.6% (inactive) in assay [1], -34.5% (inactive) in assay [3], 3.07% (inactive) in assay [7] and 12% (inactive) in assay [8]. For the same compound, the inhibition of aggregation in assay [2] is -0.9% (inactive). Also, the nuclei count in assay [2] is 97.4%; in assay [3], 124%. The results for the fluorescence slope in assay [4] and in assay [6] were -0.593 (inactive) and 0.00568 (inactive), respectively. Further, the NADPH fluorescence slope in assay [5] is -2e-05 (inactive).

`Cc1cc(NC(=O)CSc2ccc(Cl)cc2)no1`: the cell count in assay [1] was 368. In addition, the inhibition is 0.2% (inactive) in assay [1], -83.4% (inactive) in assay [3], -7.02% (inactive) in assay [7] and -14.7% (inactive) in assay [8]. Also, the inhibition of aggregation in assay [2] was 12.7% (inactive). Also, the figures for the nuclei count in assay [2] and in assay [3] were 94.2% and 102%, respectively. Besides, the fluorescence slope in assay [4] was -0.548 (inactive); in assay [6] it was 0.00359 (inactive). Besides, the NADPH fluorescence slope in assay [5] was -0.000128 (inactive).

As to `Cc1ccc(-c2cc(C(F)(F)F)n3ncc(C(=O)O)c3n2)cc1`, in assay [1], the cell count is 412. Further, the inhibition in assay [1] is 3.1% (inactive); in assay [3], -26.7% (inactive); in assay [7], 19.6% (inactive); in assay [8], 21.8% (inactive). Also, the inhibition of aggregation in assay [2] is -8.3% (inactive). Moreover, the nuclei count in assay [2] amounted to 109%; in assay [3] it was 110%. For the same compound, the figures for the fluorescence slope in assay [4] and in assay [6] were -0.524 (inactive) and 0.00395 (inactive), respectively. The NADPH fluorescence slope in assay [5] is -3.4e-05 (inactive).
